Experimental data as given in ChEMBL document CHEMBL1123589, “Phenylpiperazine-based radiopharmaceuticals for brain imaging. 3. Synthesis and evaluation of radioiodinated 1-alkyl-4-phenylpiperazines” (J Med Chem, 1987).

Columns and labels:
Conditions in all cases: in vivo
Rattus norvegicus [1] = test: The biodistribution of the [125I]-labeled compound in rats after intravenous injection was evaluated in muscle at 1.00 hrs (ID.kg/g); assay type: ADME, organism-based, Muscle tissue
How it was run: (§1)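 Male Sprague-Dawley rats (250–300 g) under ether anesthesia given iv 0.1 mL saline containing 10–15 μCi of NCA ¹²⁵I-labeled agent (chloramine-T iodination, HPLC-purified). Groups of 3 killed at 0.25, 1 and 4 h. Blood and tissues excised, weighed and γ-counted. Values are mean (range) of % injected dose × body mass (kg) per gram of tissue.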

Rattus norvegicus [2] = test: The biodistribution of the [125I]-labeled compound in rats after intravenous injection was evaluated in liver at 4.00 hrs; value ranges from 0.19-0.22 (ID.kg/g); assay type: ADME, organism-based
How it was run: (§2)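 Male Sprague-Dawley rats (250–300 g) under ether anesthesia received 10–15 μCi of NCA radioiodinated (125I) tracer iv in 0.1 mL saline. Groups of 3 were killed at 0.25, 1 and 4 h. Blood and tissues were excised, weighed and counted in a γ-well scintillation counter. Values are % injected dose × body mass (kg) per g tissue, given as mean with range.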

Rattus norvegicus [3] = test: The biodistribution of the [125I]-labeled compound in rats after intravenous injection was evaluated in liver at 1.00 hrs; value ranges from 0.30-0.36 (ID.kg/g); assay type: ADME, organism-based; how it was run: as §2
Rattus norvegicus [4] = test: The biodistribution of the [125I]-labeled compound in rats after intravenous injection was evaluated in blood at 1.00 hrs (ID.kg/g); assay type: ADME, organism-based
How it was run: (§3)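 Male Sprague-Dawley rats (250–300 g) under ether anesthesia were given an iv injection of no-carrier-added 125I-labelled agent (10–15 μCi in 0.1 mL saline). The agent was iodinated with chloramine-T in acetate buffer and purified by C-18 HPLC. Groups of N = 3 were killed at 0.25, 1 and 4 h. Blood and tissues were weighed and γ-counted. Values are % ID·kg/g, mean (range).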

Rattus norvegicus [5] = test: The biodistribution of the [125I]-labeled compound in rats after intravenous injection was evaluated in lung at 1.00 hrs; value ranges from 0.86-0.96 (ID.kg/g); assay type: ADME, organism-based; how it was run: as §2
Rattus norvegicus [6] = test: The biodistribution of the [125I]-labeled compound in rats after intravenous injection was evaluated in heart at 1.00 hrs; value ranges from 0.16-0.21 (ID.kg/g); assay type: ADME, organism-based; how it was run: as §2
Rattus norvegicus [7] = test: The biodistribution of the [125I]-labeled compound in rats after intravenous injection was evaluated in brain at 4.00 hrs; value ranges from 0.11-0.13 (ID.kg/g); assay type: ADME, organism-based; how it was run: as §2
Rattus norvegicus [8] = test: The biodistribution of the [125I]-labeled compound in rats after intravenous injection was evaluated in lung at 4.00 hrs; value ranges from 0.35-0.36 (ID.kg/g); assay type: ADME, organism-based; how it was run: as §2
Rattus norvegicus [9] = test: The biodistribution of the [125I]-labeled compound in rats after intravenous injection was evaluated in brain at 0.25 hrs; value ranges from 0.25-0.30 (ID.kg/g); assay type: ADME, organism-based; how it was run: as §2
Rattus norvegicus [10] = test: The biodistribution of the [125I]-labeled compound in rats after intravenous injection was evaluated in thyroid at 1.00 hrs; value ranges from 2.47-2.81 (ID.kg/g); assay type: ADME, organism-based, Thyroid gland
Rattus norvegicus [11] = test: The biodistribution of the [125I]-labeled compound in rats after intravenous injection was evaluated in kidney at 4.00 hrs; value ranges from 0.23-0.24 (ID.kg/g); assay type: ADME, organism-based; how it was run: as §2
Rattus norvegicus [12] = test: The biodistribution of the [125I]-labeled compound in rats after intravenous injection was evaluated in heart at 4.00 hrs (ID.kg/g); assay type: ADME, organism-based; how it was run: as §2
Rattus norvegicus [13] = test: The biodistribution of the [125I]-labeled compound in rats after intravenous injection was evaluated in thyroid at 0.25 hrs; value ranges from 2.05-2.47 (ID.kg/g); assay type: ADME, organism-based, Thyroid gland
Rattus norvegicus [14] = test: The biodistribution of the [125I]-labeled compound in rats after intravenous injection was evaluated in fat at 1.00 hrs (ID.kg/g); assay type: ADME, organism-based, Adipose tissue; how it was run: as §3
Rattus norvegicus [15] = test: The biodistribution of the [125I]-labeled compound in rats after intravenous injection was evaluated in adrenal at 0.25 hrs; value ranges from 0.97-1.66 (ID.kg/g); assay type: ADME, organism-based; how it was run: as §2
Rattus norvegicus [16] = test: The biodistribution of the [125I]-labeled compound in rats after intravenous injection was evaluated in kidney at 1.00 hrs; value ranges from 0.43-0.47 (ID.kg/g); assay type: ADME, organism-based; how it was run: as §2
Rattus norvegicus [17] = test: The biodistribution of the [125I]-labeled compound in rats after intravenous injection was evaluated in muscle at 0.25 hrs (ID.kg/g); assay type: ADME, organism-based, Muscle tissue; how it was run: as §1
Rattus norvegicus [18] = test: The biodistribution of the [125I]-labeled compound in rats after intravenous injection was evaluated in brain at 1.00 hrs; value ranges from 0.21-0.27 (ID.kg/g); assay type: ADME, organism-based; how it was run: as §2
Rattus norvegicus [19] = test: The biodistribution of the [125I]-labeled compound in rats after intravenous injection was evaluated in blood at 4.00 hrs (ID.kg/g); assay type: ADME, organism-based; how it was run: as §3
Rattus norvegicus [20] = test: The biodistribution of the [125I]-labeled compound in rats after intravenous injection was evaluated in adrenal at 4.00 hrs; value ranges from 0.39-0.45 (ID.kg/g); assay type: ADME, organism-based; how it was run: as §2
Rattus norvegicus [21] = test: The biodistribution of the [125I]-labeled compound in rats after intravenous injection was evaluated in blood at 0.25 hrs (ID.kg/g); assay type: ADME, organism-based; how it was run: as §3
Rattus norvegicus [22] = test: The biodistribution of the [125I]-labeled compound in rats after intravenous injection was evaluated in fat at 0.25 hr (ID. kg/g); assay type: ADME, organism-based, Adipose tissue; how it was run: as §3
Rattus norvegicus [23] = test: The biodistribution of the [125I]-labeled compound in rats after intravenous injection was evaluated in muscle at 4.00 hrs (ID.kg/g); assay type: ADME, organism-based, Muscle tissue; how it was run: as §1
Rattus norvegicus [24] = test: The biodistribution of the [125I]-labeled compound in rats after intravenous injection was evaluated in adrenal at 1.00 hrs; value ranges from 0.61-1.12 (ID.kg/g); assay type: ADME, organism-based; how it was run: as §2
Rattus norvegicus [25] = test: The biodistribution of the [125I]-labeled compound in rats after intravenous injection was evaluated in lung at 0.25 hrs; value ranges from 1.14-1.30 (ID.kg/g); assay type: ADME, organism-based; how it was run: as §2
Rattus norvegicus [26] = test: The biodistribution of the [125I]-labeled compound in rats after intravenous injection was evaluated in kidney at 0.25 hr; value ranges from 0.49-0.61 (ID.kg/g); assay type: ADME, organism-based; how it was run: as §2
Rattus norvegicus [27] = test: The biodistribution of the [125I]-labeled compound in rats after intravenous injection was evaluated in heart at 0.25 hrs; value ranges from 0.23-0.28 (ID.kg/g); assay type: ADME, organism-based; how it was run: as §2
Rattus norvegicus [28] = test: The biodistribution of the [125I]-labeled compound in rats after intravenous injection was evaluated in fat at 4.00 hrs (ID.kg/g); assay type: ADME, organism-based, Adipose tissue; how it was run: as §3
Rattus norvegicus [29] = test: The biodistribution of the [125I]-labeled compound in rats after intravenous injection was evaluated in thyroid at 4.00 hrs; value ranges from 2.51-3.60 (ID.kg/g); assay type: ADME, organism-based, Thyroid gland
Rattus norvegicus [30] = test: The biodistribution of the [125I]-labeled compound in rats after intravenous injection was evaluated in liver at 0.25 hr; value ranges from 0.32-0.39 (ID.kg/g); assay type: ADME, organism-based; how it was run: as §2

Biodistribution (Rattus norvegicus [1]): 0.03 %ID·kg/g
Biodistribution (Rattus norvegicus [2]): 0.22%
Biodistribution (Rattus norvegicus [3]): 0.36%
Biodistribution (Rattus norvegicus [4]): 0.01 % ID·kg/g
Biodistribution (Rattus norvegicus [5]): 0.96%
Biodistribution (Rattus norvegicus [6]): 0.21%
Biodistribution (Rattus norvegicus [7]): 0.13%
Biodistribution (Rattus norvegicus [8]): 0.36%
Biodistribution (Rattus norvegicus [9]): 0.3%
Biodistribution (Rattus norvegicus [10]): 2.81%
Biodistribution (Rattus norvegicus [11]): 0.24%
Biodistribution (Rattus norvegicus [12]): 0.08%
Biodistribution (Rattus norvegicus [13]): 2.47%
Biodistribution (Rattus norvegicus [14]): 0.01 % ID·kg/g
Biodistribution (Rattus norvegicus [15]): 1.66%
Biodistribution (Rattus norvegicus [16]): 0.47%
Biodistribution (Rattus norvegicus [17]): 0.03 % ID·kg/g
Biodistribution (Rattus norvegicus [18]): 0.27%
Biodistribution (Rattus norvegicus [19]): 0.01 % ID·kg/g
Biodistribution (Rattus norvegicus [20]): 0.45%
Biodistribution (Rattus norvegicus [21]): 0.01 % ID·kg/g
Biodistribution (Rattus norvegicus [22]): 0.01 % ID·kg/g
Biodistribution (Rattus norvegicus [23]): 0.01 %ID·kg/g
Biodistribution (Rattus norvegicus [24]): 1.12%
Biodistribution (Rattus norvegicus [25]): 1.3%
Biodistribution (Rattus norvegicus [26]): 0.61%
Biodistribution (Rattus norvegicus [27]): 0.28%
Biodistribution (Rattus norvegicus [28]): 0.01%
Biodistribution (Rattus norvegicus [29]): 3.6%
Biodistribution (Rattus norvegicus [30]): 0.39%
Compound: Ic1ccc(N2CCN(C3CCCCC3)CC2)cc1
